A short description of series [1]: Half-life at 37 degree Celsius in aqueous solution at pH 7.4. Format: ADME. A digest of the protocol: (§1)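 Carbamate hydrochloride salt (about 0.5 mg) taken up in buffer pre-warmed to 37 °C, final about 1 mM, and held at 37 °C. Samples were injected straight onto C-18 reverse-phase HPLC at intervals, or quenched in 1 N HCl first. Carbamate and 4-methoxyphenol were read at 220 nm. Half-life is the time to 50% conversion, fitted by first-order kinetics. Each value is the mean of at least two separate runs.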

Series [2] in a line: pKa of the compound. Format: physicochemical.
A short description of series [3]: Half-life at 37 degree Celsius in aqueous solution at pH 6.8. Format: ADME. A digest of the protocol: as §1
Series [4] in a line: Half-life at 37 degree Centigrade, towards Murine plasma esterases at pH 7.4. Format: ADME. The conditions noted are these: mouse. A digest of the protocol:
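Carbamate HCl salt dissolved in dilute H3PO4, then added to fresh murine plasma with pH 7.4 phosphate buffer (plasma:buffer 1.6:0.40) at 37 °C, final 5×10^-4 M. pH held at 7.4 by pH-stat. Aliquots taken at intervals were quenched in 7% HClO4 and centrifuged, and the supernatant was analysed.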

The nature of series [5]: Half-life at 37 degree Centigrade, in aqueous solution at pH 7.4. Format: ADME. The procedure, abridged:
as §1

Series [6] is described as follows: Half-life at 37 degree Celsius in aqueous solution at pH 4.2. Format: ADME. A digest of the protocol:
as §1

A short description of series [7]: Half-life at 37 degree Celsius in aqueous solution at pH 5.2. Format: ADME. A digest of the protocol: as §1

Each structure is given as a SMILES string. A value given as a limit tells only on which side of the number the result lay.

On to `CCNCCN(CC)C(=O)Oc1ccc(OC)cc1.Cl`, for which, in series [1], the half-life was 118 min. Molecule `COc1ccc(OC(=O)NCCCN)cc1.Cl` showed a half-life in series [1] of 910 min. For the same molecule, the pKa in series [2] came out at 9.6. Take `CNCCN(C)C(=O)Oc1ccc(OC)cc1.Cl`: the half-life in series [3] is 140 min; in series [4], 56 min; in series [5] it was 36.3 min; in series [6], greater than 15 days; in series [7], 2.41 days.

In series [1], `COc1ccc(OC(=O)N(C)CCN(C)C)cc1.Cl` registered a half-life of 39.6 min.

`CNCCCN(C)C(=O)Oc1ccc(OC)cc1.Cl`: the half-life in series [1] stood at 942 min.

In series [1], `CNCCNC(=O)Oc1ccc(OC)cc1.Cl` registered a half-life of 335 min. In series [1], `COc1ccc(OC(=O)NCCN)cc1.Cl` yielded a half-life of 724 min. Moreover, the pKa in series [2] came out at 8.65. For the molecule `CNCCOC(=O)Oc1ccc(OC)cc1.Cl`, the half-life in series [1] is less than 0.3 min. `COc1ccc(OC(=O)N(C)CCN)cc1.Cl` came in with a half-life in series [1] of 304 min. This molecule also showed a pKa in series [2] of 8.9.

Source of the values: ChEMBL document CHEMBL1124971, “Cyclization-activated prodrugs. Basic carbamates of 4-hydroxyanisole” (J Med Chem, 1990).
